Broadly, the IC50 is the concentration that gives 50% inhibition. Broadly, the EC50 is the concentration that produces a half-maximal response. What is called CC50 is the concentration giving 50% cytotoxicity.

Results on 14 compounds are retold here after ChEMBL document CHEMBL4038304, “Chiral Indolylarylsulfone Non-Nucleoside Reverse Transcriptase Inhibitors as New Potent and Broad Spectrum Anti-HIV-1 Agents” (J Med Chem, 2017).

The target of data set [1] is Human immunodeficiency virus type 1 reverse transcriptase (Human immunodeficiency virus 1, UniProt Q72547, Y181I). In words: Inhibition of HIV1 reverse transcriptase p66 Y181I mutant associated RNA dependent DNA polymerase activity expressed in Escherichia coli assessed as reduction in [3H]dTTP incorporation using poly(rA)/oligo(dT) as template/primer by scintillation counting analysis.

The test system of data set [2] is Human immunodeficiency virus 1. In words: Antiviral activity against HIV1 harboring reverse transcriptase Y188L mutant infected in human […] cells assessed as protection against virus-induced cytopathic effect measured on day 5 post infection by MTT assay. Particulars: Human immunodeficiency virus 1, 120 h. Type of data set: functional, cell-based. For orientation: Protection from cytopathic effect is a common read-out in antiviral testing.

A short description of data set [3]: Inhibition of HIV1 reverse transcriptase p66 K103N/[…] double mutant associated RNA dependent DNA polymerase activity expressed in Escherichia coli assessed as reduction in [3H]dTTP incorporation using poly(rA)/oligo(dT) as template/primer by scintillation counting analysis. Set-up: species or system Human immunodeficiency virus 1.
Data set [4] deals with Human immunodeficiency virus 1. In words: Antiviral activity against HIV1 harboring reverse transcriptase Y181C mutant infected in human […] cells assessed as protection against virus-induced cytopathic effect measured on day 5 post infection by MTT assay. The data set is classed as functional, cell-based. Particulars: Human immunodeficiency virus 1, 120 h.
In data set [5] the target is Human immunodeficiency virus type 1 reverse transcriptase (Human immunodeficiency virus 1, UniProt Q72547, K103N). In words: Inhibition of HIV1 reverse transcriptase p66 K103N mutant associated RNA dependent DNA polymerase activity expressed in Escherichia coli assessed as reduction in [3H]dTTP incorporation using poly(rA)/oligo(dT) as template/primer by scintillation counting analysis.

Data set [6] has as its system Human immunodeficiency virus 1. The data set can be described thus: Antiviral activity against HIV1 harboring reverse transcriptase K103N /[…] double mutant infected in human […] cells assessed as protection against virus-induced cytopathic effect measured on day 5 post infection by MTT assay. The data set is classed as functional, cell-based. Particulars: Human immunodeficiency virus 1, 120 h.

For data set [7], the system named is Human immunodeficiency virus 1. The data set can be described thus: Antiviral activity against HIV1 harboring reverse transcriptase K103N mutant infected in human […] cells assessed as protection against virus-induced cytopathic effect measured on day 5 post infection by MTT assay. The data set is classed as functional, cell-based. Particulars: Human immunodeficiency virus 1, 120 h.

For data set [8], the system named is Human immunodeficiency virus 1. The data set can be described thus: Antiviral activity against HIV1 NL4-3 infected in human […] cells assessed as protection against virus-induced cytopathic effect measured on day 5 post infection by MTT assay. Type of data set: functional, cell-based. Particulars: Human immunodeficiency virus 1, NL4-3, 120 h. A digest of the protocol:
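Values are means of two to three independent experiments, each run in triplicate. The lowest detectable concentration is reported where activity fell below the assay limit.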

Data set [9] concerns the target Human immunodeficiency virus type 1 reverse transcriptase (Human immunodeficiency virus 1, UniProt Q72547). In words: Inhibition of HIV1 NL4-3 reverse transcriptase His-tagged p66/p51 associated RNA dependent DNA polymerase activity expressed in Escherichia coli assessed as reduction in [3H]dTTP incorporation using poly(rA)/oligo(dT) as template/primer by scintillation counting analysis.

Data set [10] has as its system Human immunodeficiency virus 1. The data set can be described thus: Ratio of EC50 for HIV-1 harboring reverse transcriptase K103N/[…] double mutant infected in human MT4 cells to EC50 for HIV1 NL4-3 infected in human MT4 cells. Type of data set: functional. A digest of the protocol:
(§1)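 Fold change calculated as EC50 against the stated resistant mutant HIV-1 strain divided by EC50 against wild-type NL4-3. Both EC50s come from MTT read-out of virus-induced death in MT-4 cells, mean of two to three independent experiments each in triplicate.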

The nature of data set [11]: Cytotoxicity against human MT4 cells assessed as cell viability by MTT assay. Type of data set: cell-based. Summed up:
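Uninfected MT-4 cells scored for viability by MTT. […] Values are means of two to three independent experiments, each run in triplicate.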
A general note: Formazan colour is commonly taken as a measure of viable cells.

The subject of data set [12] is Human immunodeficiency virus 1. The data set can be described thus: Ratio of EC50 for HIV-1 harboring reverse transcriptase K103N mutant infected in human MT4 cells to EC50 for HIV1 NL4-3 infected in human MT4 cells. Type of data set: functional. A digest of the protocol: as §1
The test system of data set [13] is Human immunodeficiency virus 1. In words: Ratio of EC50 for HIV-1 harboring reverse transcriptase Y188L mutant infected in human MT4 cells to EC50 for HIV1 NL4-3 infected in human MT4 cells. Type of data set: functional. A digest of the protocol: as §1
Data set [14] is described as follows: Selectivity index, ratio of CC50 for human MT4 cells to EC50 for HIV1 NL4-3 infected in human MT4 cells. Type of data set: toxicity, cell-based. Particulars: read-out: Ratio CC50/EC50. Summed up: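 SI computed as CC50/EC50, using the MTT-based CC50 in uninfected MT-4 cells and the MTT-based EC50 against HIV-1 NL4-3-induced cell death in MT-4 cells. Experiments were run in triplicate, two to three times.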

For data set [15], the system named is Human immunodeficiency virus 1. The data set can be described thus: Ratio of EC50 for HIV-1 harboring reverse transcriptase Y181C mutant infected in human MT4 cells to EC50 for HIV1 NL4-3 infected in human MT4 cells. The data set is classed as functional. Summed up: as §1

As to `Cc1cc(C)cc(S(=O)(=O)c2c(C(=O)N[C@H](C)C(=O)N[C@H](C)c3ccncc3)[nH]c3ccc(Cl)cc23)c1`, the IC50 in data set [1] came out at 5.79 µM; in data set [3], 13.8 µM; in data set [5], 23.7 µM; in data set [9] it was 410 nM. Moreover, the EC50 is above 27000 nM in data set [2]; 1170 nM in data set [4]; above 27 µM in data set [6]; 1210 nM in data set [7]; 3.8 nM in data set [8].

`Cc1cc(C)cc(S(=O)(=O)c2c(C(=O)N[C@@H](C)C(=O)NCc3ccncn3)[nH]c3ccc(Cl)cc23)c1`: the IC50 in data set [1] is 3.14 µM; in [3], 14.3 µM; in data set [5], 2.86 µM; in data set [9], 470 nM. The EC50 in data set [2] is 380 nM; in data set [4], 0.6 nM; in data set [6], 0.779 µM; in data set [7], 0.6 nM; in data set [8], 0.6 nM.

For the compound `Cc1cc(C)cc(S(=O)(=O)c2c(C(=O)N[C@H](C)C(=O)NCc3ccncn3)[nH]c3ccc(Cl)cc23)c1`, the results for the IC50 in data set [1], in data set [5] and in data set [9] were 3.35 µM, 19.9 µM and 1800 nM, respectively. Further, the EC50 was 5740 nM in [2]; 171 nM in data set [4]; above 24.5 µM in data set [6]; 76 nM in data set [7]; 0.6 nM in [8].

Turning to `Cc1cc(C)cc(S(=O)(=O)c2c(C(=O)NCC(=O)NCCn3c(C)cnc3[N+](=O)[O-])[nH]c3ccc(Cl)cc23)c1`, the “Ratio EC50” value in data set [10] was found to be 23285; in data set [12], 1395; in [13], 11605; in [15] it was 85. The EC50 in data set [2] amounted to 2320 nM; in data set [4], 17 nM; in [6] it was 4.68 µM; in [7] it was 279 nM; in data set [8] it was 0.2 nM. For the same compound, the CC50 in [11] stood at 24.5 µM. Moreover, the selectivity ratio in [14] is 144000.

Turning to `Cc1cc(C)cc(S(=O)(=O)c2c(C(=O)NC(C)c3ccco3)[nH]c3ccc(Cl)cc23)c1` (racemic), the “Ratio EC50” value turned out to be 17195 in data set [10], 155 in [12], 500 in data set [13] and 31 in [15]. Besides, the EC50 worked out at 350 nM in [2]; 22 nM in data set [4]; 12 µM in data set [6]; 109 nM in data set [7]; 0.7 nM in [8]. For the same compound, the CC50 in data set [11] is above 54.7 µM. Further, the selectivity ratio in data set [14] was above 78200.

For the compound `Cc1cc(C#N)cc(C)c1Oc1nc(Nc2ccc(C#N)cc2)nc(N)c1Br` [ETRAVIRINE], the IC50 in [3] is 0.097 µM. Further, the EC50 came out at 18 nM in data set [4], 0.0046 µM in data set [6], 0.7 nM in data set [7] and 16.1 nM in data set [8]. For the same compound, the CC50 in data set [11] is above 23 µM.

Consider `Cc1cc(C)cc(S(=O)(=O)c2c(C(=O)NCC(=O)NC(C)c3ccccc3)[nH]c3ccc(Cl)cc23)c1` (racemic), for which the “Ratio EC50” value in data set [10] is given as above 48978; in data set [12], 350; in data set [13], 2703; in data set [15], 127. The EC50 in data set [2] was 1620 nM; in data set [4] it was 76 nM; in data set [6] it was above 29.4 µM; in [7], 210 nM; in data set [8] it was 0.6 nM. Further, the CC50 in data set [11] amounted to 29.4 µM. In addition, the selectivity ratio in data set [14] is above 49000.

As to `Cc1cc(C)cc(S(=O)(=O)c2c(C(=O)NC(C)C(=O)NCCc3cccs3)[nH]c3ccc(Cl)cc23)c1` (racemic), the “Ratio EC50” value was above 16336 in data set [10], 30 in data set [12], above 16336 in [13] and 215 in data set [15]. Besides, the EC50 in [2] is above 9800 nM; in [4] it was 129 nM; in data set [6] it was above 9.8 µM; in data set [7], 18 nM; in data set [8], 0.6 nM. The CC50 in data set [11] is 9.5 µM. The selectivity ratio in [14] was determined as 52800.

Regarding `Cc1cc(C)cc(S(=O)(=O)c2c(C(=O)NCC(=O)NC(C)c3ccncc3)[nH]c3ccc(Cl)cc23)c1` (racemic), the “Ratio EC50” value in data set [10] came out at 22227; in [12] it was 64; in data set [13], 1017; in data set [15], 1. Further, the EC50 in data set [2] was determined as 610 nM; in [4] it was 0.6 nM; in data set [6], 13.3 µM; in data set [7], 38 nM; in data set [8] it was 0.6 nM. Further, the CC50 in [11] is 47 µM. Moreover, in data set [14], the selectivity ratio was above 78400.

Turning to `Cc1cc(C)cc(S(=O)(=O)c2c(C(=O)NC(C)C(=O)NC(C)c3ccccc3)[nH]c3ccc(Cl)cc23)c1` (racemic), the “Ratio EC50” value stood at 42149 in data set [10], 3.2 in [12], 6427 in [13] and 283 in data set [15]. The EC50 in data set [2] was found to be 3790 nM; in data set [4] it was 167 nM; in data set [6] it was 24.9 µM; in [7], 1.9 nM; in data set [8], 0.6 nM. Moreover, the CC50 in data set [11] amounted to 21.7 µM. For the same compound, the selectivity ratio in data set [14] was above 36900.

With `Cc1cc(C)cc(S(=O)(=O)c2c(C(=O)NCc3n[nH]c4ccccc34)[nH]c3ccc(Cl)cc23)c1`, the “Ratio EC50” value is 913 in data set [10], 1 in [12], 237 in data set [13] and 1 in data set [15]. The EC50 in [2] was 142 nM; in data set [4], 0.6 nM; in data set [6], 0.548 µM; in [7], 0.6 nM; in [8] it was 0.6 nM. Moreover, the CC50 in data set [11] is above 50.7 µM. Besides, the selectivity ratio in data set [14] was above 84500.

Regarding `Cc1cc(C)cc(S(=O)(=O)c2c(C(=O)NCC(=O)NCCc3cccs3)[nH]c3ccc(Cl)cc23)c1`, the “Ratio EC50” value in data set [10] was above 941; in data set [12], 352; in [13], above 941; in [15] it was 84. Moreover, the EC50 in data set [2] is above 3580 nM; in [4] it was 321 nM; in data set [6], above 3.58 µM; in data set [7], 1340 nM; in [8], 3.8 nM. Besides, the CC50 in [11] came out at 35.7 µM. In data set [14], the selectivity ratio was 9480.

With `Cc1cc(C)cc(S(=O)(=O)c2c(C(=O)NC(C)C(=O)NCCn3c(C)cnc3[N+](=O)[O-])[nH]c3ccc(Cl)cc23)c1` (racemic), the “Ratio EC50” value in [10] came to 26405; in [12], 850; in data set [13] it was 23850; in [15] it was 850. Also, the EC50 amounted to 4770 nM in data set [2]; 170 nM in data set [4]; 5.28 µM in data set [6]; 170 nM in [7]; 0.2 nM in [8]. Besides, in data set [11], the CC50 amounted to 16 µM. In data set [14], the selectivity ratio was found to be 94200.

With `Cc1cc(C)cc(S(=O)(=O)c2c(C(=O)NCC(=O)NC(C)c3ccccc3F)[nH]c3ccc(Cl)cc23)c1` (racemic), the “Ratio EC50” value is on record as above 38345 in data set [10], 552 in [12], 6118 in data set [13] and 19 in data set [15]. In addition, the EC50 in data set [2] is 3670 nM; in [4], 13 nM; in [6] it was above 23 µM; in [7], 387 nM; in data set [8], 0.6 nM. For the same compound, in data set [11], the CC50 is above 23 µM. In addition, the selectivity ratio in data set [14] is above 38300.
